Reference: ChEMBL document CHEMBL1828552, “Synthesis and studies of novel 2-(4-cyano-3-trifluoromethylphenyl amino)-4-(quinoline-4-yloxy)-6-(piperazinyl/piperidinyl)-s-triazines as potential antimicrobial, antimycobacterial and anticancer agents” (2011)
In brackets after ≈: the same amount, converted by molar mass.

Columns and labels:
DU-145 = assay: Cytotoxicity against […] human DU145 cells after 48 hrs by SRB assay; format: functional; conditions: DU-145, 48 h
In short: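 SRB assay in DU-145 cells grown in RPMI 1640 with 10% FBS and 2 mM L-glutamine. Cells were plated and held 24 h before addition of four 10-fold concentrations. After 48 h, cells were TCA-fixed, stained with 0.4% SRB and read at 540 nm. GI50, TGI and LC50 were derived against time-zero and control wells; each value is the mean of three experiments.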

Aspergillus clavatus [1] = assay: Antifungal activity against 10^5 CFU/mL Aspergillus clavatus MTCC 1323 after 48 hrs by agar streak dilution method; format: functional; conditions: MTCC 1323, 48 h
In short: (§1)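 Agar streak dilution for fungi. Stock 100 µg/mL in DMSO; graded amounts were mixed into molten Sabouraud dextrose agar and poured at 4–5 mm depth. Serial dilutions ran over […]. About 10⁵ CFU/mL inoculum was applied, with incubation at 37 ± 1 °C for 48 h. MIC was read from the dilution series.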

Klebsiella pneumoniae [2] = assay: Antibacterial activity against 10^5 CFU/mL Klebsiella pneumoniae MTCC 109 after 24 hrs by disc diffusion technique; format: functional
In short: (§2)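 Disc diffusion on Mueller–Hinton agar poured 5 mm deep. The surface was swabbed with a 10⁵ CFU/mL […] suspension. Filter-paper discs 6.25 mm in diameter were soaked in compound in DMSO and placed on the agar. Plates were incubated 24 h at 37 ± 1 °C, and the inhibition zone was measured in mm. A DMSO disc served as blank.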

Staphylococcus aureus [3] = assay: Antibacterial activity against 10^5 CFU/mL Staphylococcus aureus MTCC 96 after 24 hrs by agar streak dilution method; format: functional; conditions: MTCC 96, 24 h
In short: (§3)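 Agar streak dilution. Stock 100 µg/mL in DMSO; graded amounts were mixed into molten nutrient agar and poured at 4–5 mm depth. Plates carried serial dilutions over […]. About 10⁵ CFU/mL of each bacterium was applied, and plates were incubated at 37 ± 1 °C for 24 h. MIC was read from the dilution series.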

Escherichia coli [4] = assay: Antibacterial activity against 10^5 CFU/mL Escherichia coli MTCC 739 after 24 hrs by disc diffusion technique; format: functional; in short: as §2
Salmonella typhi [5] = assay: Antibacterial activity against 10^5 CFU/mL Salmonella typhi MTCC 733 after 24 hrs by disc diffusion technique; format: functional, Salmonella enterica subsp. enterica serovar Typhi
In short: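 Disc diffusion. Mueller-Hinton agar autoclaved 120 °C 30 min, poured 5 mm deep. Surface swabbed with 10⁵ CFU/mL suspension […]. 6.25 mm filter-paper discs soaked in compound in DMSO; DMSO-only disc as blank. Incubated 37 ± 1 °C, 24 h for bacteria or 48 h for fungi. Ciprofloxacin and ketoconazole discs as reference drugs. Inhibition zone measured in mm.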

Aspergillus fumigatus [6] = assay: Antifungal activity against 10^5 CFU/mL Aspergillus fumigatus MTCC 343 after 48 hrs by disc diffusion technique; format: functional
Bacillus cereus [7] = assay: Antibacterial activity against 10^5 CFU/mL Bacillus cereus MTCC 619 after 24 hrs by disc diffusion technique; format: functional; in short: as §2
Bacillus cereus [8] = assay: Antibacterial activity against 10^5 CFU/mL Bacillus cereus MTCC 619 after 24 hrs by agar streak dilution method; format: functional; conditions: MTCC 619, 24 h; in short: as §3
Aspergillus niger [9] = assay: Antifungal activity against 10^5 CFU/mL Aspergillus niger MTCC 282 after 48 hrs by disc diffusion technique; format: functional
Salmonella typhi [10] = assay: Antibacterial activity against 10^5 CFU/mL Salmonella typhi MTCC 733 after 24 hrs by agar streak dilution method; format: functional, Salmonella enterica subsp. enterica serovar Typhi; conditions: Salmonella enterica, MTCC 733, 24 h
Pseudomonas aeruginosa [11] = assay: Antibacterial activity against 10^5 CFU/mL Pseudomonas aeruginosa MTCC 741 after 24 hrs by disc diffusion technique; format: functional; in short: as §2
Aspergillus fumigatus [12] = assay: Antifungal activity against 10^5 CFU/mL Aspergillus fumigatus MTCC 343 after 48 hrs by agar streak dilution method; format: functional; conditions: MTCC 343, 48 h; in short: as §1
Proteus vulgaris [13] = assay: Antibacterial activity against 10^5 CFU/mL Proteus vulgaris MTCC 1771 after 24 hrs by disc diffusion technique; format: functional; in short: as §2
Klebsiella pneumoniae [14] = assay: Antibacterial activity against 10^5 CFU/mL Klebsiella pneumoniae MTCC 109 after 24 hrs by agar streak dilution method; format: functional; conditions: MTCC 109, 24 h; in short: as §3
Aspergillus niger [15] = assay: Antifungal activity against 10^5 CFU/mL Aspergillus niger MTCC 282 after 48 hrs by agar streak dilution method; format: functional; conditions: MTCC 282, 48 h; in short: as §1
Candida albicans [16] = assay: Antifungal activity against 10^5 CFU/mL Candida albicans MTCC 183 after 48 hrs by agar streak dilution method; format: functional; conditions: MTCC 183, 48 h; in short: as §1
Shigella flexneri [17] = assay: Antibacterial activity against 10^5 CFU/mL Shigella flexneri MTCC 1457 after 24 hrs by agar streak dilution method; format: functional; conditions: MTCC 1457, 24 h; in short: as §3
Shigella flexneri [18] = assay: Antibacterial activity against 10^5 CFU/mL Shigella flexneri MTCC 1457 after 24 hrs by disc diffusion technique; format: functional; in short: as §2
Escherichia coli [19] = assay: Antibacterial activity against 10^5 CFU/mL Escherichia coli MTCC 739 after 24 hrs by agar streak dilution method; format: functional; conditions: MTCC 739, 24 h; in short: as §3
Proteus vulgaris [20] = assay: Antibacterial activity against 10^5 CFU/mL Proteus vulgaris MTCC 1771 after 24 hrs by agar streak dilution method; format: functional; conditions: MTCC 1771, 24 h; in short: as §3
Staphylococcus aureus [21] = assay: Antibacterial activity against 10^5 CFU/mL Staphylococcus aureus MTCC 96 after 24 hrs by disc diffusion technique; format: functional; in short: as §2
Pseudomonas aeruginosa [22] = assay: Antibacterial activity against 10^5 CFU/mL Pseudomonas aeruginosa MTCC 741 after 24 hrs by agar streak dilution method; format: functional; conditions: MTCC 741, 24 h; in short: as §3
Candida albicans [23] = assay: Antifungal activity against 10^5 CFU/mL Candida albicans MTCC 183 after 48 hrs by disc diffusion technique; format: functional
Aspergillus clavatus [24] = assay: Antifungal activity against 10^5 CFU/mL Aspergillus clavatus MTCC 1323 after 48 hrs by disc diffusion technique; format: functional

SMILES	GI50 (DU-145) [µM]	LC50 (concentration giving 50% net cell kill relative to time zero) (DU-145) [µM]	TGI (DU-145) [µM]	MIC (Aspergillus clavatus [1]) [µg/mL]	inhibition zone (IZ) (Klebsiella pneumoniae [2]) [mm]	MIC (Staphylococcus aureus [3]) [µg/mL]	inhibition zone (IZ) (Escherichia coli [4]) [mm]	inhibition zone (IZ) (Salmonella typhi [5]) [mm]	inhibition zone (IZ) (Aspergillus fumigatus [6]) [mm]	inhibition zone (IZ) (Bacillus cereus [7]) [mm]	MIC (Bacillus cereus [8]) [µg/mL]	inhibition zone (IZ) (Aspergillus niger [9]) [mm]	MIC (Salmonella typhi [10]) [µg/mL]	inhibition zone (IZ) (Pseudomonas aeruginosa [11]) [mm]	MIC (Aspergillus fumigatus [12]) [µg/mL]	inhibition zone (IZ) (Proteus vulgaris [13]) [mm]	MIC (Klebsiella pneumoniae [14]) [µg/mL]	MIC (Aspergillus niger [15]) [µg/mL]	MIC (Candida albicans [16]) [µg/mL]	MIC (Shigella flexneri [17]) [µg/mL]	other results
N#Cc1ccc(Nc2nc(Oc3ccnc4ccccc34)nc(N3CCN(c4ccccc4Cl)CC3)n2)cc1C(F)(F)F	92.6	> 100	> 100	100 (≈ 166 µM)	26	12.5 (≈ 20.7 µM)	22	23	21	24	12.5 (≈ 20.7 µM)	21	50 (≈ 82.9 µM)	23	100 (≈ 166 µM)	23	12.5 (≈ 20.7 µM)	100 (≈ 166 µM)	100 (≈ 166 µM)	50 (≈ 82.9 µM)	inhibition zone (IZ) (Shigella flexneri [18]): 21 mm; MIC (Escherichia coli [19]): 50 µg/mL (≈ 82.9 µM); MIC (Proteus vulgaris [20]): 100 µg/mL (≈ 166 µM); inhibition zone (IZ) (Staphylococcus aureus [21]): 25 mm; MIC (Pseudomonas aeruginosa [22]): 50 µg/mL (≈ 82.9 µM); inhibition zone (IZ) (Candida albicans [23]): 20 mm; inhibition zone (IZ) (Aspergillus clavatus [24]): 20 mm
N#Cc1ccc(Nc2nc(Oc3ccnc4ccccc34)nc(N3CCN(c4ccccn4)CC3)n2)cc1C(F)(F)F	85.9	> 100	> 100	100 (≈ 176 µM)	17	100 (≈ 176 µM)	19	15	12	19	100 (≈ 176 µM)	<10	100 (≈ 176 µM)	16	100 (≈ 176 µM)	16	100 (≈ 176 µM)	100 (≈ 176 µM)	100 (≈ 176 µM)	100 (≈ 176 µM)	inhibition zone (IZ) (Shigella flexneri [18]): 16 mm; MIC (Escherichia coli [19]): 100 µg/mL (≈ 176 µM); MIC (Proteus vulgaris [20]): 100 µg/mL (≈ 176 µM); inhibition zone (IZ) (Staphylococcus aureus [21]): 21 mm; MIC (Pseudomonas aeruginosa [22]): 100 µg/mL (≈ 176 µM); inhibition zone (IZ) (Candida albicans [23]): 13 mm; inhibition zone (IZ) (Aspergillus clavatus [24]): <10 mm
CC(=O)N1CCN(c2nc(Nc3ccc(C#N)c(C(F)(F)F)c3)nc(Oc3ccnc4ccccc34)n2)CC1	75.1	> 100	> 100	12.5 (≈ 23.4 µM)	23	12.5 (≈ 23.4 µM)	24	23	21	24	12.5 (≈ 23.4 µM)	21	100 (≈ 187 µM)	24	100 (≈ 187 µM)	27	50 (≈ 93.5 µM)	100 (≈ 187 µM)	100 (≈ 187 µM)	25 (≈ 46.8 µM)	inhibition zone (IZ) (Shigella flexneri [18]): 23 mm; MIC (Escherichia coli [19]): 12.5 µg/mL (≈ 23.4 µM); MIC (Proteus vulgaris [20]): 6.25 µg/mL (≈ 11.7 µM); inhibition zone (IZ) (Staphylococcus aureus [21]): 26 mm; MIC (Pseudomonas aeruginosa [22]): 12.5 µg/mL (≈ 23.4 µM); inhibition zone (IZ) (Candida albicans [23]): 17 mm; inhibition zone (IZ) (Aspergillus clavatus [24]): 27 mm
